Data set [1] in a line: Maximum concentration (Cmax) using 0.4% Methyl cellulose (MC) as vehicle. compound was administered intravenously to nude mice at a dose of 25 mg/kg. To be noted: mouse, in vivo, iv. More on the design: dose 25 mg/kg, route intravenous. It counts as ADME, organism-based. In outline:
(§1)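 Nude mice were dosed at 25 mpk, intravenously or orally as the line states, in 20% aqueous hydroxypropyl-β-cyclodextrin or 0.4% aqueous methyl cellulose. Serum was sampled over 24 h. Each time point came from sera of different animals.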

Data set [2] can be described thus: Area under curve was determined using 0.4% Methyl cellulose (MC) as vehicle. Compound was administered intravenously to nude mice at a dose of 25 mg/kg. It counts as ADME, organism-based. More on the design: dose 25 mg/kg, route intravenous. The following applies: mouse, in vivo, iv. A digest of the protocol: as §1
The nature of data set [3]: Area under curve was determined using 0.4% Methyl cellulose (MC) as vehicle. Compound was administered orally to nude mice at a dose of 25 mg/kg. The class given is ADME, organism-based. Also on record: dose 25 mg/kg, route oral. To be noted: mouse, in vivo, po. In outline: as §1
Data set [4] concerns the target T1, Protein farnesyltransferase (Homo sapiens, UniProt P49354+P49356). In words: Effect on Ras processing in Cos-1 monkey kidney cells expressing either H-Ras-Val 12-CVLS or H-Ras-Val12. It counts as functional, cell-based, Cercopithecidae. In outline:
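Ras processing was tested in Cos-1 monkey kidney cells transiently expressing H-Ras-Val12-CVLS or H-Ras-Val12. IC50 values are single-point determinations.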

Data set [5] is described as follows: Area under curve was determined using 20%aqueous hydroxypropyl-beta-cyclodextrin (HPbetaCD) as vehicle. Compound was administered orally to nude mice at a dose of 25 mg/kg. Also on record: dose 25 mg/kg, route oral. To be noted: mouse, in vivo, po. It counts as ADME, organism-based. In outline:
as §1

The nature of data set [6]: Half life was administered by using 20%aqueous hydroxypropyl-beta-cyclodextrin (HPbetaCD) as vehicle to nude mice at a dose of 25mpk,. The class given is ADME, organism-based. To be noted: mouse, in vivo, 25 mg/kg.
Data set [7] concerns NIH-3T3 (Mus musculus). The data set is described as follows: Inhibition of tumor colony formation in soft agar.
Data set [8] is described as follows: Area under curve was determined using 0.4% Methyl cellulose (MC) as vehicle. Compound was administered orally to nude mice at a dose of 25 mg/kg (micronized sample). The class given is ADME, organism-based. More on the design: dose 25 mg/kg, route oral. To be noted: mouse, in vivo, po. In outline: (§2)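 A micronized sample was given orally at 25 mpk to nude mice in 0.4% aqueous methyl cellulose. Serum was collected over 24 h, with separate animals for each time point.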

The nature of data set [9]: Maximum concentration (Cmax) using 0.4% Methyl cellulose (MC) as vehicle. compound was administered orally to nude mice at a dose of 25 mg/kg (micronized sample). The class given is ADME, organism-based. Also on record: dose 25 mg/kg, route oral. To be noted: mouse, in vivo, po. A digest of the protocol:
as §2

A short description of data set [10]: Area under curve was determined using 20%aqueous hydroxypropyl-beta-cyclodextrin (HPbetaCD) as vehicle. Compound was administered intravenously to nude mice at a dose of 25 mg/kg. It counts as ADME, organism-based. More on the design: dose 25 mg/kg, route intravenous. To be noted: mouse, in vivo, iv. In outline: as §1
The nature of data set [11]: Maximum concentration (Cmax) using 20%aqueous hydroxypropyl-beta-cyclodextrin (HPbetaCD) as vehicle. compound was administered orally to nude mice at a dose of 25 mg/kg. It counts as ADME, organism-based. More on the design: dose 25 mg/kg, route oral. To be noted: mouse, in vivo, po. In outline:
as §1

Data set [12] is described as follows: Bioavailability in mouse (nude) using 20% aqueous hydroxypropyl-beta-cyclodextrin (HPbetaCD) as vehicle 25 mg/kg. It counts as ADME, organism-based. The following applies: nude, in vivo.
Data set [13] is described as follows: Bioavailability in mouse (nude) (dose 0.4% Methylcellulose (MC) as vehicle 25 mg/kg). The class given is ADME, organism-based. The following applies: in vivo.
A short description of data set [14]: Percent bioavailability was administered by using 0.4% Methyl cellulose (MC) as vehicle to nude mice at a dose of 25 mg/kg (micronized sample). It counts as ADME, organism-based. To be noted: mouse, in vivo, read-out: Bioavailabiility. A digest of the protocol:
as §2

Data set [15] deals with T1, Protein farnesyltransferase. The data set is described as follows: Inhibition of Hras Farnesyl protein transferase (FPT). It counts as protein-complex assay.
Data set [16] can be described thus: Maximum concentration (Cmax) using 0.4% Methyl cellulose (MC) as vehicle. compound was administered orally to nude mice at a dose of 25 mg/kg. The class given is ADME, organism-based. More on the design: dose 25 mg/kg, route oral. The following applies: mouse, in vivo, po. A digest of the protocol: as §1
Data set [17] can be described thus: Maximum concentration (Cmax) using 20%aqueous hydroxypropyl-beta-cyclodextrin (HPbetaCD) as vehicle. compound was administered intravenously to nude mice at a dose of 25 mg/kg. The class given is ADME, organism-based. More on the design: dose 25 mg/kg, route intravenous. The following applies: mouse, in vivo, iv. In outline: as §1

pIC50: −log10 of the molar value.

The Cmax is the maximum level reached in the sampled fluid or tissue. By AUC is commonly meant the area under the concentration-time curve, a measure of exposure. What is called pIC50 is −log10 of the IC50, conventionally taken in molar units. What is called half-life is how long it takes for the measured level to halve.

Take `O=C(CC1CCN(C(=O)c2ccc[n+]([O-])c2)CC1)N1CCC([C@H]2c3ncc(Br)cc3CCc3cc(Cl)cc(Br)c32)CC1`: the Cmax in [1] amounted to 52.3 µM; in [9] it was 2270 nM; in data set [11], 16.2 µM; in data set [16], 750 nM; in [17], 52.3 µM. Besides, the AUC in [2] came to 62000 ng·h/mL; in [3], 3600 ng·h/mL; in [5], 70100 ng·h/mL; in [8], 5750 ng·h/mL; in data set [10], 62000 ng·h/mL. Besides, the pIC50 in data set [4] was 8.15; in data set [7], 6.78; in data set [15], 8.68. Further, the half-life in data set [6] is 85.2 min. The bioavailability in data set [12] is 113%; in data set [13], 5.81%; in data set [14], 9.28%.

The record behind these values is ChEMBL document CHEMBL1132302, “Identification of pharmacokinetically stable 3, 10-dibromo-8-chlorobenzocycloheptapyridine farnesyl protein transferase inhibitors with potent enzyme and cellular activities” (J Med Chem, 1999).
